Active and inactive are the calls of the source. No cut-off for these calls is given here.
Columns and labels:
[1] = biological target: Glutamate receptor ionotropic, NMDA 2B (Rattus norvegicus, UniProt Q00960); test: Displacement of [3H]ifenprodil from rat brain membrane NR2B receptor
[2] = biological target: Glutamate receptor ionotropic, NMDA 2B (Rattus norvegicus) (UniProt Q00960); test: Displacement of [3H]ifenprodil from rat brain membrane NR2B receptor relative to ifenprodil
[3] = Stability in frogs Ringer buffer in presence of N-acetyl cysteine methyl ester by HPLC; format: physicochemical; conditions: frog's Ringer buffer with N-acetyl cysteine methyl ester
In short: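 Half-life in frog's Ringer buffer, pH 7.4, followed by HPLC peak-area decrease over time in presence of excess N-acetyl cysteine methyl ester; NACME and compound levels varied per run (mM range); reactivity also expressed in relative terms.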

[4] = Stability in frogs Ringer buffer by HPLC; format: physicochemical; conditions: frog's Ringer buffer
[5] = biological target: T1, Glutamate NMDA receptor; GRIN1/GRIN2B (Homo sapiens, UniProt Q05586+Q13224); test: Inhibition of NR1/NR2B receptor expressed in xenopus oocytes assessed as effect on L-glutamate and glycine-induced current response at 10 uM; format: cell-based; conditions: Oocyte
[6] = biological target: T1, Glutamate NMDA receptor; GRIN1/GRIN2B; test: Inhibition of NR1/NR2B receptor expressed in xenopus oocytes assessed as effect on L-glutamate and glycine-induced current response; format: cell-based, Oocyte
In short: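 Two-electrode voltage clamp on Xenopus oocytes expressing wild-type NR1/NR2B receptors. NMDA currents were evoked with saturating L-glutamate plus glycine. The compound was applied during an ongoing NMDA response, and the change in current amplitude it induced was measured.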

[7] = biological target: T1, Glutamate NMDA receptor; GRIN1/GRIN2B; test: Inhibition of NR1/NR2B receptor expressed in xenopus oocytes assessed as effect on L-glutamate and glycine-induced current response relative to ifenprodil; format: cell-based; conditions: Oocyte
In short: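 Two-electrode voltage clamp on Xenopus oocytes expressing wild-type NR1/NR2B. Currents evoked by saturating L-glutamate plus glycine, 100 µM each; compound applied during the NMDA response and change in current size measured.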

[8] = biological target: T2, Glutamate NMDA receptor; GRIN1/GRIN2A (Homo sapiens, UniProt Q05586+Q12879); test: Activity at NR1/NR2A receptor expressed in xenopus oocytes assessed as Inhibition of L-glutamate and glycine-induced current response at 100 uM; format: cell-based; conditions: Oocyte
[9] = biological target: T1, Glutamate NMDA receptor; GRIN1/GRIN2B; test: Inhibition of N-terminal domain truncated NR1/NR2B receptor expressed in xenopus oocytes assessed as effect on L-glutamate and glycine-induced current response upto 100 uM; format: cell-based; conditions: Oocyte
[10] = biological target: T2, Glutamate NMDA receptor; GRIN1/GRIN2A; test: Activity at NR1/NR2A receptor expressed in xenopus oocytes assessed as effect on L-glutamate and glycine-induced current response; format: cell-based, Oocyte
[11] = biological target: T1, Glutamate NMDA receptor; GRIN1/GRIN2B; test: Inhibition of N-terminal domain truncated NR1/NR2B receptor expressed in xenopus oocytes assessed as effect on L-glutamate and glycine-induced current response; format: cell-based, Oocyte
[12] = biological target: T2, Glutamate NMDA receptor; GRIN1/GRIN2A; test: Inhibition of NR1/NR2A receptor expressed in xenopus oocytes assessed as effect on L-glutamate and glycine-induced current response; format: cell-based, Oocyte

Sequence of Glutamate receptor ionotropic, NMDA 2B (Rattus norvegicus) (Q00960 27-1482 limits assumed): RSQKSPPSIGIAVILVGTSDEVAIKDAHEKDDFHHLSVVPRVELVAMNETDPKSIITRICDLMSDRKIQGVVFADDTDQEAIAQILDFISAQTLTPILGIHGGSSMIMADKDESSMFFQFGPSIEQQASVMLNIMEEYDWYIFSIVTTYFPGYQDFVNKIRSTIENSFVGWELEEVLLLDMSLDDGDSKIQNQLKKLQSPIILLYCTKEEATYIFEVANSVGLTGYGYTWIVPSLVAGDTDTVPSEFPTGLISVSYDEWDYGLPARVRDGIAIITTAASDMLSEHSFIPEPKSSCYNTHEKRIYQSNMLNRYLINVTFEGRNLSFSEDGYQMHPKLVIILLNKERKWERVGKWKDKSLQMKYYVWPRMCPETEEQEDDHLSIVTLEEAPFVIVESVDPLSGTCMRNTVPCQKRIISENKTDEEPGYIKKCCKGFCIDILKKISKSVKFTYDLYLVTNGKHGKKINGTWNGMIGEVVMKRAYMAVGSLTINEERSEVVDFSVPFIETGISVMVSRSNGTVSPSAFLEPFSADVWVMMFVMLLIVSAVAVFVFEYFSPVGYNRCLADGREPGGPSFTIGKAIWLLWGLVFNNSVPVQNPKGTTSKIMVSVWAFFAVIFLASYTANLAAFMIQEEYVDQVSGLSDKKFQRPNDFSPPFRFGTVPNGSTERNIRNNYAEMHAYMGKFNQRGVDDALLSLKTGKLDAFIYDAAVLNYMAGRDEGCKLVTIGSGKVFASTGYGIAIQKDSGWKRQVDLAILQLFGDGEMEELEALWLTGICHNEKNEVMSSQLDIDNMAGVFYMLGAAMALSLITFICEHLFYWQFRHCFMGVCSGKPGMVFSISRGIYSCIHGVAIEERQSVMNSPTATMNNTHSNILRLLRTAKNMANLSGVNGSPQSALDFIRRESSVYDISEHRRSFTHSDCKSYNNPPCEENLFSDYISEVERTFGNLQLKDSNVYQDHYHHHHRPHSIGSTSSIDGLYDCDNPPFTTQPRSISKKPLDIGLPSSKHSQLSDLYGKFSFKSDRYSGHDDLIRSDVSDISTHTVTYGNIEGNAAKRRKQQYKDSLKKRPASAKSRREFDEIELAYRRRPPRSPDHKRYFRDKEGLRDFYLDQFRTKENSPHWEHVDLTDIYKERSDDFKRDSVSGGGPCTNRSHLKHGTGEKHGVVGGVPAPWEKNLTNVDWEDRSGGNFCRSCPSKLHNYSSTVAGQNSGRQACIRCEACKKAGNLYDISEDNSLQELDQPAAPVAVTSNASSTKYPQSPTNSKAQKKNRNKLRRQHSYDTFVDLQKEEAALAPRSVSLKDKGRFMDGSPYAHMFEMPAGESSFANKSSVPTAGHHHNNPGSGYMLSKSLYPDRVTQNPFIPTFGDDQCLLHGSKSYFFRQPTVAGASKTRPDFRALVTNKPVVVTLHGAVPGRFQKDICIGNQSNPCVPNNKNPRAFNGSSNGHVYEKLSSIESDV
Sequence of Glutamate receptor ionotropic, NMDA 2B (Q00960 whole entry): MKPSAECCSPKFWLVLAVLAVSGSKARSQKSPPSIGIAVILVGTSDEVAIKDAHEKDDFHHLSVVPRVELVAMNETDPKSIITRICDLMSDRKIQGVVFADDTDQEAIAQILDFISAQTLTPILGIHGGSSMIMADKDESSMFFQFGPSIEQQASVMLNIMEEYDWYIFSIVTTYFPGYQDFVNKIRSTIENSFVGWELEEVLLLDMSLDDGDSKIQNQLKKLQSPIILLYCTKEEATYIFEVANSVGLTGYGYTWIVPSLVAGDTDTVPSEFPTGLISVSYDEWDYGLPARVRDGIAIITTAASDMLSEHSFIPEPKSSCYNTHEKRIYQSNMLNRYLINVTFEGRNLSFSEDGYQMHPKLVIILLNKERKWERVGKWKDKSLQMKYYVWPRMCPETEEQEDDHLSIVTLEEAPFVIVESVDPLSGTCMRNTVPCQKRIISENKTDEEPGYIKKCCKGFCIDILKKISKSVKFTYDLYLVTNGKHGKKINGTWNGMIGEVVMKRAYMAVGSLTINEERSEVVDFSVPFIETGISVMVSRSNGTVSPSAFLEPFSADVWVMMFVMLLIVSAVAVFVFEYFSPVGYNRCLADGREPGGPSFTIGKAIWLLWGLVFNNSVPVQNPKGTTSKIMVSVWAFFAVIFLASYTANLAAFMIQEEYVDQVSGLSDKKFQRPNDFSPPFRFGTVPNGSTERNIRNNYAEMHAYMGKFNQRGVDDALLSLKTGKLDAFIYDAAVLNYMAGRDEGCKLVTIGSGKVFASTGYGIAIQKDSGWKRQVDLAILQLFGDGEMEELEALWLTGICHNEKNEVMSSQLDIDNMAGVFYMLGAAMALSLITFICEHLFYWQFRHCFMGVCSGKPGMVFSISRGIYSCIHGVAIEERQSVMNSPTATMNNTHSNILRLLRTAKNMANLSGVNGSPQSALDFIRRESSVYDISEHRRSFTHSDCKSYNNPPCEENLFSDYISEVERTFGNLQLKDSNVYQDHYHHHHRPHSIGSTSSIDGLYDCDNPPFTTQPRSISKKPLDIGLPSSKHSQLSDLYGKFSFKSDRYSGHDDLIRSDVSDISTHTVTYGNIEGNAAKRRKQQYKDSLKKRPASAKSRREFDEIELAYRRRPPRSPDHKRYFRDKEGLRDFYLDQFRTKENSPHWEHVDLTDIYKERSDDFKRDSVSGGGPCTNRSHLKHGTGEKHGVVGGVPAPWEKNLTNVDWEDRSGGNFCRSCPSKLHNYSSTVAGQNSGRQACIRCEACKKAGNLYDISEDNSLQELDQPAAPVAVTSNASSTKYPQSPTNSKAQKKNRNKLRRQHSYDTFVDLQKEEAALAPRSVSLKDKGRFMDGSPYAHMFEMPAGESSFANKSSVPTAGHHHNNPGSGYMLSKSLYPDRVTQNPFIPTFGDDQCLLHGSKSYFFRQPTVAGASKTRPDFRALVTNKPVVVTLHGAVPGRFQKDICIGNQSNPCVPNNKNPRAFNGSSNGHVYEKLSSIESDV

| SMILES | Ki [1] | Ratio [2] | half-life [3] | half-life [4] | also measured |
| --- | --- | --- | --- | --- | --- |
| CC(C(O)c1ccc(N)cc1)N1CCC(Cc2ccccc2)CC1 (racemic; threo) [listing 1 of 2 here] | 300 nM |  |  |  |  |
| O=C(CN1CCC(Cc2ccccc2)CC1)c1ccc(O)cc1 | 141 nM | 13 |  |  |  |
| CC(C(=O)c1ccc(N=C=S)cc1)N1CCC(Cc2ccccc2)CC1 (stereo not given) | 679 nM | 62 | 0.054 h | 20 h | inhibition [5]: 8% |
| C=C(CN1CCC(Cc2ccccc2)CC1)C(=O)c1ccc(OC)cc1 | 527 nM | 48 | 0.117 h | 5 h | IC50 [6]: 70000 nM; Ratio IC50 [7]: 640; inhibition [8]: 11%; Activity [9]: inactive; EC50 [10]: > 100000 nM |
| CC(C(=O)c1ccc(NC(=O)CCl)cc1)N1CCC(Cc2ccccc2)CC1 (stereo not given) | 493 nM | 45 | 1.9 h | > 24 h | IC50 [6]: 14000 nM; Ratio IC50 [7]: 130; inhibition [8]: 25%; IC50 [11]: 230000 nM; EC50 [10]: > 100000 nM |
| CC(C(O)c1ccc(N)cc1)N1CCC(Cc2ccccc2)CC1 (racemic; threo) [listing 2 of 2 here] |  | 27 |  |  |  |
| O=C(CN1CCC(Cc2ccc(N=C=S)cc2)CC1)c1ccc(O)cc1 | 245 nM | 22 | 0.383 h | > 24 h | IC50 [6]: 16000 nM; IC50 [12]: 16000 nM; Ratio IC50 [7]: 145; IC50 [11]: 570000 nM; EC50 [10]: > 100000 nM |
| CC(=O)Nc1ccc(C(=O)C(C)N2CCC(Cc3ccccc3)CC2)cc1 (stereo not given) | 107 nM | 10 |  |  |  |
| CC(C(O)c1ccc(N)cc1)N1CCC(Cc2ccccc2)CC1 (racemic; erythro) [listing 1 of 2 here] |  | 8.8 |  |  |  |
| CC(C(=O)c1ccc(N)cc1)N1CCC(Cc2ccccc2)CC1 (stereo not given) | 58 nM | 1 |  |  |  |
| C=C(CN1CCC(Cc2ccccc2)CC1)C(=O)c1ccc([N+](=O)[O-])cc1 | 248 nM | 23 | 1.03 h | 5 h |  |
| Oc1ccc(C(O)CN2CCC(Cc3ccccc3)CC2)cc1 (stereo not given) | 62 nM | 16 |  |  |  |
| CC(C(O)c1ccc(N)cc1)N1CCC(Cc2ccccc2)CC1 (racemic; erythro) [listing 2 of 2 here] | 97 nM |  |  |  |  |
| O=C(CN1CCC(Cc2ccc([N+](=O)[O-])cc2)CC1)c1ccc(O)cc1 | 200 nM | 18 |  |  |  |

Source: ChEMBL document CHEMBL1145640 (Bioorg Med Chem Lett, 2008)
